Experimental data as given in ChEMBL document CHEMBL2046403, “Biochemical and pharmacological evaluation of 4-hydroxychromen-2-ones bearing polar C-3 substituents as anticoagulants” (Eur J Med Chem, 2012).
Each block holds one compound with its values, some of them ahead of it.

What was measured:
[1] = test system: Rattus norvegicus; assay: Hepatotoxicity in Wistar albino rat assessed as change in serum iron level at 0.5 mg/kg, ip measured after 24 hrs; format: toxicity, organism-based; set-up: dose 0.5 mg/kg, route intraperitoneal; settings: in vivo
[2] = test system: Rattus norvegicus; assay: Hepatotoxicity in Wistar albino rat assessed as change in serum ALT level at 0.5 mg/kg, ip measured after 24 hrs; format: toxicity, organism-based; set-up: dose 0.5 mg/kg, route intraperitoneal; settings: in vivo
[3] = test system: Rattus norvegicus; assay: Hepatotoxicity in Wistar albino rat assessed as change in serum bilirubin level at 0.5 mg/kg, ip measured after 24 hrs; format: toxicity, organism-based; set-up: dose 0.5 mg/kg, route intraperitoneal; settings: in vivo
[4] = test system: Rattus norvegicus; assay: Toxicity in Wistar albino rat assessed as lethal dose at 0.5 mg/kg/day, ip administered for 5 days; format: organism-based; set-up: route intraperitoneal; settings: in vivo, 120 h
[5] = test system: Rattus norvegicus; assay: Hepatotoxicity in Wistar albino rat assessed as change in serum gamma-GT level at 0.5 mg/kg, ip measured after 24 hrs; format: toxicity, organism-based; set-up: dose 0.5 mg/kg, route intraperitoneal; settings: in vivo
[6] = test system: Rattus norvegicus; assay: Hepatotoxicity in Wistar albino rat assessed as change in serum AST level at 0.5 mg/kg, ip measured after 24 hrs; format: toxicity, organism-based; set-up: dose 0.5 mg/kg, route intraperitoneal; settings: in vivo
[7] = test system: Plasma; assay: Anticoagulant activity in Wistar albino rat plasma assessed as prothrombin time at 0.1 mg/kg, ip; format: functional; settings: route intraperitoneal
Procedure, shortened: (§1)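 Adult Wistar rats (2.5 months, 220–250 g), three per compound and control, were given a single i.p. dose of 0.1 or 0.5 mg/kg in ethanol solution and sacrificed 24 h later. […] Plasma prothrombin time was measured by Quick method and reported in seconds and as INR, from at least three measurements.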

[8] = test system: Plasma; assay: Anticoagulant activity in Wistar albino rat plasma assessed as fibrinogen level; format: functional
Procedure, shortened: (§2)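 Adult albino Wistar rats (2.5 months old, 220–250 g), three per compound and control. […] Fibrin time and fibrinogen were determined on plasma. Fibrinogen was quantified by biuret method at 540 nm. At least three measurements, reported with standard deviation.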

[9] = test system: Rattus norvegicus; assay: Hepatotoxicity in Wistar albino rat assessed as change in serum albumin level at 0.5 mg/kg, ip measured after 24 hrs; format: toxicity, organism-based; set-up: dose 0.5 mg/kg, route intraperitoneal; settings: in vivo
[10] = test system: Plasma; assay: Anticoagulant activity in Wistar albino rat plasma assessed as fibrin time; format: functional; procedure, shortened: as §2
[11] = test system: Rattus norvegicus; assay: Hepatotoxicity in Wistar albino rat assessed as change in serum protein level at 0.5 mg/kg, ip measured after 24 hrs; format: toxicity, organism-based; set-up: dose 0.5 mg/kg, route intraperitoneal; settings: in vivo
[12] = test system: Rattus norvegicus; assay: Hepatotoxicity in Wistar albino rat assessed as change in serum ALP level at 0.5 mg/kg, ip measured after 24 hrs; format: toxicity, organism-based; set-up: dose 0.5 mg/kg, route intraperitoneal; settings: in vivo
[13] = test system: Plasma; assay: Anticoagulant activity in human plasma assessed as prothrombin time at 1 mg/ml; format: functional
Procedure, shortened: (§3)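 Frozen human plasma (blood type A+) was used. Compounds were prepared at 1 mg/mL in a vehicle of 96% EtOH, 0.9% NaCl, 20% glycerol and phosphate buffer pH 7. Prothrombin time was measured by Quick method and reported in seconds and as INR, with SD from at least three measurements.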

[14] = test system: Plasma; assay: Anticoagulant activity in Wistar albino rat plasma assessed as fibrinogen level at 0.5 mg/kg/day, ip administered for 5 days; format: functional; settings: route intraperitoneal
Procedure, shortened: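 Wistar rats (220–250 g), three per group, got one i.p. dose of 0.5 mg/kg per day for five days and were sacrificed on day six. […] Plasma fibrinogen was measured by biuret method at 540 nm.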

[15] = test system: Rattus norvegicus; assay: Hepatotoxicity in Wistar albino rat assessed as change in serum AST level at 0.5 mg/kg/day, ip administered for 5 days measured after second compound dose; settings: in vivo, 120 h
[16] = test system: Rattus norvegicus; assay: Drug metabolism in Wistar albino rat assessed as coumarin-7-glucuronide level in urine at 1 mg/kg, ip measured after 72 hrs by GC/MS analysis; settings: in vivo
[17] = test system: Rattus norvegicus; assay: Anticoagulant activity in Wistar rats in vivo assessed as prothrombin time
[18] = test system: Plasma; assay: Anticoagulant activity in Wistar albino rat plasma assessed as international normalized ratio at 0.5 mg/kg, ip; format: functional; settings: route intraperitoneal; procedure, shortened: as §1
[19] = test system: Plasma; assay: Anticoagulant activity in Wistar albino rat plasma assessed as prothrombin time at 0.5 mg/kg, ip relative to warfarin; format: functional; settings: route intraperitoneal
Procedure, shortened: (§4)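 Rats (Wistar, 220–250 g, n=3 per group) were dosed i.p. with 0.5 mg/kg compound in ethanol solution. Prothrombin time was measured in plasma by Quick method and expressed as fold of the matching control value. […] Groups were compared by one-way ANOVA with Dunnett T3 or Bonferroni post-hoc tests.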

[20] = test system: Plasma; assay: Anticoagulant activity in Wistar albino rat plasma assessed as prothrombin time at 0.5 mg/kg, ip relative to untreated control; format: functional; settings: route intraperitoneal; procedure, shortened: as §4
[21] = test system: Plasma; assay: Anticoagulant activity in Wistar albino rat plasma assessed as prothrombin time at 0.5 mg/kg/day, ip administered for 5 days measured after second dose; format: functional; settings: route intraperitoneal
Procedure, shortened: (§5)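 Wistar rats, three per group, were dosed i.p. at 0.5 mg/kg per day over five days in ethanol solution and sacrificed on day six. Plasma prothrombin time was measured by Quick method after the second 0.5 mg/kg administration, reported in seconds and INR. Where animals were dosed more than once, PTs were averaged.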

[22] = test system: Plasma; assay: Anticoagulant activity in human plasma assessed as international normalized ratio at 1 mg/ml; format: functional; procedure, shortened: as §3
[23] = test system: Rattus norvegicus; assay: Drug metabolism in Wistar albino rat assessed as 7-hydroxycoumarin level in urine at 1 mg/kg, ip measured after 72 hrs by GC/MS analysis; settings: in vivo
[24] = target: VKORC1 (Rattus norvegicus); assay: Inhibition of VKORC1
[25] = test system: Plasma; assay: Anticoagulant activity in Wistar albino rat plasma assessed as international normalized ratio at 0.5 mg/kg/day, ip administered for 5 days measured after second dose; format: functional; settings: route intraperitoneal; procedure, shortened: as §5
[26] = test system: Rattus norvegicus; assay: Hepatotoxicity in Wistar albino rat assessed as change in serum ALT level at 0.5 mg/kg/day, ip administered for 5 days measured after second compound dose; settings: in vivo, 120 h
[27] = test system: Rattus norvegicus; assay: Hepatotoxicity in Wistar albino rat assessed as change in serum iron level at 0.5 mg/kg/day, ip administered for 5 days measured after second compound dose; format: toxicity, organism-based; set-up: route intraperitoneal; settings: in vivo, 120 h
[28] = test system: Rattus norvegicus; assay: Hepatotoxicity in Wistar albino rat assessed as change in serum AST level at 0.5 mg/kg, ip measured after 24 hrs relative to untreated control; format: toxicity, organism-based; set-up: dose 0.5 mg/kg, route intraperitoneal; settings: in vivo
Procedure, shortened: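 Serum AST was measured 24 h after a single 0.5 mg/kg i.p. dose (ethanol solution) in Wistar rats, three per group, by IFCC UV kinetic method at 340 nm. Activity was expressed as fold of the negative (96% ethanol) control, and compared by one-way ANOVA with post-hoc tests.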

[29] = test system: Plasma; assay: Anticoagulant activity in Wistar albino rat plasma assessed as prothrombin time at 0.5 mg/kg, ip; format: functional; settings: route intraperitoneal
Procedure, shortened: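 Adult Wistar rats (2.5 months, 220–250 g), three per compound and control, were given a single i.p. dose of 0.1 or 0.5 mg/kg in ethanol solution and sacrificed 24 h later. Plasma prothrombin time was measured by Quick method and reported in seconds and as INR, from at least three measurements.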

[30] = test system: Plasma; assay: Anticoagulant activity in Wistar albino rat plasma assessed as international normalized ratio at 0.1 mg/kg, ip; format: functional; settings: route intraperitoneal; procedure, shortened: as §1
[31] = test system: Rattus norvegicus; assay: Hepatotoxicity in Wistar albino rat assessed as change in serum gamma-GT level at 0.5 mg/kg, ip administered for 5 days measured after second compound dose; format: toxicity, organism-based; set-up: dose 0.5 mg/kg, route intraperitoneal; settings: in vivo, 120 h
[32] = test system: Rattus norvegicus; assay: Hepatotoxicity in Wistar albino rat assessed as change in serum protein level at 0.5 mg/kg/day, ip administered for 5 days; format: toxicity, organism-based; set-up: route intraperitoneal; settings: in vivo, 120 h
[33] = test system: Rattus norvegicus; assay: Hepatotoxicity in Wistar albino rat assessed as change in serum albumin level at 0.5 mg/kg/day, ip administered for 5 days; format: toxicity, organism-based; set-up: route intraperitoneal; settings: in vivo, 120 h

Compound: CC(=O)CC(c1ccccc1)c1c(O)c2ccccc2oc1=O (stereo not given) [WARFARIN]
- Activity [1]: 22.3 µmol/L
- Activity [2]: 51.5 U/L
- Activity [3]: 1.3 µmol/L
- Activity [4]: Toxic
- Activity [5]: 3.4 U/L
- Activity [6]: 277.3 U/L
- PT [7]: 10.3 s
- Activity [8]: 1.9 g/L
- Activity [9]: 34.5 g/L
- Time [10]: 33.4 s
- Activity [11]: 59.4 g/L
- Activity [12]: 170 U/L
- PT [13]: 18.5 s

- Drug metabolism [16]: Active
- IC50 [17]: 141 µM
- Drug metabolism [23]: Active
- Ki [24]: 44.8 µM
Compound: O=c1oc2ccccc2c(O)c1-c1csc(Nc2ccc(S(=O)(=O)O)cc2)n1
- Activity [1]: 19.3 µmol/L
- Activity [2]: 58.4 U/L
- Activity [14]: 0.9 g/L
- Activity [3]: 1.6 µmol/L
- AST [15]: 207.5 U/L
- Ratio [18]: 0.84
- Activity [5]: 2.4 U/L
- fold change (FC) [19]: 1.18
- fold change (FC) [20]: 1.27
- Activity [6]: 269.7 U/L
- PT [21]: 28.6 s
- Ratio [22]: 2.6
- PT [7]: 10.4 s
- Activity [9]: 40.8 g/L
- Ratio [25]: 1.38
- ALT [26]: 63 U/L
- Activity [27]: 19 µmol/L
- Time [10]: >500 s
- fold change (FC) [28]: 1.59
- PT [29]: 12.4 s
- Activity [11]: 64.9 g/L
- Ratio [30]: 0.82
- Activity [12]: 164 U/L
- Activity [31]: 2.2 U/L
- PT [13]: 26.5 s

- IC50 [17]: 2340 µM
Compound: C/C(=C(\C#N)C(=O)O)c1c(O)c2ccccc2oc1=O
- Activity [32]: 68.9 g/L
- Ratio [18]: 0.69
- Ratio [22]: 2.25
- PT [7]: 8.2 s
- Activity [8]: 0.5 g/L
- Activity [9]: 38.6 g/L
- Time [10]: 196.8 s
- Activity [33]: 38.6 g/L
- PT [29]: 9.2 s
- Activity [11]: 68.9 g/L
- Ratio [30]: 0.66
- PT [13]: 21 s
